Compound activity deposited in PubChem by The Scripps Research Institute Molecular Screening Center.
An excerpt weighted towards active compounds, which were near 1.8% of everything screened.
NPY-Y2 PAM-ag – potentiates or activates human NPY-Y2 receptor. P49146. cells expressing NPY-Y2, potentiator/agonist read-out. activation, % at 3.6 µM. hit rate 0.45% among 220,000. AID 1359; in the data active = activation above about 27%;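 note: cells stimulated with NPY near EC25 plus isoproterenol at EC100; 0% = vehicle plus submaximal agonist and 100% = vehicle plus saturating agonist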
NPY Y2 blocker – antagonists of human neuropeptide Y receptor Y2; P49146; NPY-Y2 expressing cells, antagonist mode; inhibition, % at 2.7 µM; hit rate 0.99% among 140,000; in the data active = inhibition above about 17%;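 note: 0% = vehicle with agonist challenge and 100% = reference antagonist with challenge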
NPY1 pot ag – potentiators or agonists of human neuropeptide Y receptor Y1; P25929; NPY-Y1 expressing cells, potentiator/agonist activation; activation, % at 3.6 µM; hit rate 0.37% among 220,000; AID 1304; in the data active = activation above about 33%, passing the limit was not always enough;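 note: cells stimulated with NPY at EC10 then isoproterenol at EC100; 0% = low agonist plus stimulus and 100% = saturating agonist plus stimulus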
Target sequence (P25929 whole entry, looked up): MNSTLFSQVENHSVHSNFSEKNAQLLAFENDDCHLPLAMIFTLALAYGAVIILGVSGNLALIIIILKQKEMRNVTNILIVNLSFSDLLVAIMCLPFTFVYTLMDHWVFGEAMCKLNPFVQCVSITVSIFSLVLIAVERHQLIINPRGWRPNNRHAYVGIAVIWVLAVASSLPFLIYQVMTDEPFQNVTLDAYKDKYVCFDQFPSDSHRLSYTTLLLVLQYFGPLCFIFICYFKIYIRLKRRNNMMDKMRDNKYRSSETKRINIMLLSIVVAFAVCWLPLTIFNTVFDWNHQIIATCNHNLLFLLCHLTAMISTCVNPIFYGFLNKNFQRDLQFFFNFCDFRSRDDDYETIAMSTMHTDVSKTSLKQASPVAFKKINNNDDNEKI
NPY-Y1 antag – antagonists of human neuropeptide Y receptor Y1 | P25929 | HEK293-CNG Y1 cells, membrane potential fluorescence; NPY at EC95, then isoproterenol | inhibition, % at 3.6 µM | hit rate 1% among 200,000;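 active = inhibition above the campaign mean inhibition of all tested compounds plus 3 SD, cut at about 20% in these data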;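 note: 0% = DMSO wells given NPY plus isoproterenol and 100% = isoproterenol alone without NPY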
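Benchmarks – high control isoproterenol alone, low control NPY with isoproterenol · Material – HEK293 Y1/CNG channel cell line · Times – dye 3 h, compound 60 min room temperature, stimulation 45 min · Probe or stimulus – NPY (25 nM), isoproterenol (1 µM), Ro 20-1724 (25 µM) · Evaluation – % inhibition of NPY effect · Signal – fluorescence, membrane potential probe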
Numbers without * were called inactive; . = no result shown; ! = not confirmed by another sample.

SMILES | NPY-Y2 PAM-ag | NPY Y2 blocker | NPY1 pot ag | NPY-Y1 antag
O=C(OCC(=O)c1c[nH]c2ccccc12)c1ccc(Br)o1 | 70* | 1 | 63* | -3
CC(=O)Nc1ccc(Nc2nc(Cl)nc(Nc3ccc(NC(C)=O)cc3)n2)cc1 | -21 | . | 2 | 12
O=c1cc(-c2ccccc2Cl)oc2c(NS(=O)(=O)c3cc(Cl)cc(Cl)c3O)ccc(O)c12 | 41* | 2 | 56* | -5
COc1cc(C(=O)Nc2ccc(S(=O)(=O)N3CCOCC3)cc2)c([N+](=O)[O-])cc1OC | -5 | . | 9 | -3
CN(Cc1ccccc1)C(=O)c1oc(=O)c2ccccc2c1-c1ccccc1 | -10 | 23* | -2 | 31*
COc1ccc(NS(=O)(=O)c2cc(OC)ccc2NC(=O)c2cc(C)oc2C)cc1 | 24 | 5 | 25 | 20*
COc1ccc(Br)cc1/C=N/NC(=O)CN1CCN(Cc2ccccc2)CC1 | -18 | . | -28 | .
Cc1ccc(S(=O)(=O)/N=C(/Nc2nc(C)cc(C)n2)N2CCOCC2)cc1 | -6 | -3 | 0 | 25*
COc1ccc2c(c1)c(=O)c(Br)c(C)n2Cc1ccccc1 | -7 | 25* | -10 | 2
CCN(CCN(C)C)C(=O)c1ccc2c(c1NCCO)C(=O)c1ccccc1C2=O | 40* | . | 47* | -11
Cc1ccc(C(C)C)c(OCC(=O)Nc2ccccc2N2CCN(C)CC2)c1 | -8 | 8 | -35 | 7
OC(COc1ccccc1Cl)CN1CCN(CC(O)COc2ccccc2Cl)CC1 (stereo unspecified) | 48* | 4 | 86* | -14
CCCc1c(C(=O)NNc2cccc(Cl)c2)cnn1-c1ccccc1 | 22 | . | 29 | .
COc1ccccc1CNC(=O)CSc1ccccc1 | -9 | . | 17 | -5
COc1ccc(S(=O)(=O)Nc2ccc(F)cc2)cc1N(C)S(=O)(=O)c1ccc(Cl)cc1 | 30 | 2 | 12 | -2
Oc1ccc(Cl)cc1CNn1cnnc1 | -7 | . | 3 | 5
CCCn1c2c(c(=N)c3c1CCC3)CCC2 | -24 | . | -14 | .
CC(C)(C)c1ccc(OCCNC(=O)Cc2ccc(F)cc2)cc1 | 2 | 1 | 7 | -2
Cc1cc2nc(SCCOC(=O)Nc3cccc(Cl)c3)nc(C)c2cc1C | -3 | 13 | -21 | 13
CN(C)CCOC(c1ccccc1)c1ccccc1 | 101*! | 3 | 107*! | 1
O=C(O)/C=C\C(=O)Nc1ccccc1C(=O)N1CCN(c2ccc(Cl)cc2)CC1 | 31* | 1 | 91* | 2
CCN(CC)C(=S)SCC(=O)Nc1ncc2c(n1)CC(C)(C)CC2=O | -3 | . | 9 | .
Cc1cc(N/N=C/c2ccccc2Cl)nc(NCc2ccccc2)n1 | -14 | 19* | -72 | 25*
CC1=C(C(=O)OC(C)C)C(c2cn(-c3ccccc3)nc2-c2cccs2)NC(=O)N1 (stereo unspecified) | -10 | 0 | -12 | -7
CCOC(=O)C1CCN(c2c(NCc3ccc(C(=O)N(C)Cc4ccccc4)cc3)c(=O)c2=O)CC1 | -7 | . | 19 | -3
SMILES | NPY-Y2 PAM-ag | NPY Y2 blocker | NPY1 pot ag | NPY-Y1 antag
Cc1nnc(SCC(=O)NCCc2ccccc2)s1 | -6 | . | 2 | -3
N#C/C(C(N)=O)=c1/ccc2c(c1)N1C3=C(CCCC3)CC3CCCCC31N=2 (stereo unspecified) | 47* | -13 | 51* | -27
COc1ccc2c(c1)C(C)CC(C)(C)N2C(=O)CSc1nc2ccccc2s1 (stereo unspecified) | -5 | 29* | -26 | 35*
CCOc1ccccc1OCCN1CCC(Cc2ccccc2)CC1 | -10 | 17* | -29 | 26*
CN(C)CCOC(c1ccccc1)c1ccccc1 (tested in a mixture with another compound) | -8 | 3 | 10 | 2
Cc1cc(-c2ccco2)n(-c2ccccc2)n1 | 101* | 3 | 105* | -15
Cc1nn(C)c(C)c1CNC(=O)Nc1cccc(Cl)c1C | -2 | . | -2 | -1
CCN(CC)CCNC(=O)C(=O)NCC1OCCN1S(=O)(=O)c1ccc([N+](=O)[O-])cc1 (stereo unspecified) | 3 | 1 | 9 | -1
CCOC(=O)c1ccc(N2C(=O)C3CC=C(C)CC3C2=O)cc1 (stereo unspecified) | -26 | 0 | -27 | 25*
CCOCCCNCC(O)c1ccccc1 (stereo unspecified) | 1 | 0 | -43 | 9
OC(COCC1COc2ccccc2O1)CN1CCN(c2ccccc2)CC1 (stereo unspecified) | 34* | 1 | 29 | 0
Cc1cc(C)n(-c2nc(SCCN(C)C)c3c4c(sc3n2)CCCC4)n1 | -53 | 101* | -181 | 92*
O=C(Nc1ccccc1)C1=C(c2ccccc2)S(=O)(=O)CCS1(=O)=O | 45* | . | 64* | -8
Cc1cncn1CCc1nc2c3ccccc3nc(SCC(=O)Nc3cccc(Cl)c3)n2n1 | -26 | 33* | -107 | 49*
CCSC(=O)N(CC)CC(=O)Nc1c(CC)cccc1CC | -4 | 20* | -21 | 16
CCCOc1ccccc1Cn1c(=O)oc2ccc(C)cc21 | -29 | 21* | -42 | 20*
CC(=O)c1sc(NC(=O)c2cc3c(C)nn(-c4ccccc4)c3s2)nc1C | -11 | 3 | 2 | -1
CCn1c(=N)n(CC(O)c2ccccc2)c2ccccc21 (stereo unspecified) | 3 | 3 | -25 | 0
O=C(Cn1nc(CNc2ccc(Cl)cc2)[n+]2c1CCCCC2)c1ccccc1 | -2 | 0 | -10 | 1
CN(Cc1ccccc1)CC(O)COc1ccc(CNCc2cccnc2)cc1 (stereo unspecified) | -16 | . | -19 | 7
CCN(Cc1ccccc1)c1ccc(N=Nc2nn(C)c(C)c2[N+](=O)[O-])cc1 | 41* | -5 | 58* | -11
O=C(O)CSc1nc(-c2ccc(Cl)cc2)nc2c1oc1ccccc12 | -10 | 11 | -28 | 6
Nc1nc(-c2ccccc2)c(N=Nc2cccnc2)s1 | 57* | . | 65* | -19
O=C(NC1CCCCC1)C(c1cccs1)N(Cc1cccs1)C(=O)c1cccs1 (stereo unspecified) | -11 | 18* | -49 | 41*
CC1(C)CCCN(C(=O)c2ccc3c(c2NCCO)C(=O)c2ccccc2C3=O)C1 | 54* | -9 | 51* | -22
SMILES | NPY-Y2 PAM-ag | NPY Y2 blocker | NPY1 pot ag | NPY-Y1 antag
CC(=O)Nc1ccc(NC(=O)CCNS(=O)(=O)c2cccc3nsnc23)cc1 | 15 | . | -19 | 1
COc1cc(S(=O)(=O)N(Cc2ccccc2)Cc2ccccn2)ccc1-n1cnnn1 | -13 | 0 | -13 | 4
CCOC(=O)C1(P(=O)(c2ccc(Cl)cc2)c2ccc(Cl)cc2)CCC1 | -45 | 27* | -18 | 28*
Cn1nnc2cc(C(=O)Nc3ccc4ccccc4c3)ccc21 | 7 | . | -5 | 1
O=C(COC(=O)c1ccc([N+](=O)[O-])o1)Nc1cccc(S(=O)(=O)N2CCCCC2)c1 | 1 | . | 1 | 2
COC(=O)N(NC(=O)C(O)(c1ccccc1)c1ccccc1)c1ccc(C)cc1 | -17 | 21* | -1 | 31*
COc1ccccc1N1CCN(CC(O)COc2ccc3c(c2)OCO3)CC1 (stereo unspecified) | -8 | . | -8 | 0
